Data set [1] concerns the target Cyclin-dependent kinase 1/cyclin B1 (Homo sapiens, UniProt P06493). As to the kind of experiment: Inhibition of CDK1/Cyclin B. The class given is protein-complex assay. The essentials: (§1)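 Ki values were calculated from measured IC50 values of kinase inhibition.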
For data set [2], the target named is Cyclin-dependent kinase 5/CDK5 activator 1 (Homo sapiens, UniProt Q00535). As to the kind of experiment: Inhibition of CDK5/p25. The class given is protein-complex assay. The essentials:
as §1

For data set [3], the target named is Glycogen synthase kinase-3 beta (Homo sapiens, UniProt P49841). As to the kind of experiment: Inhibition of GSK3beta. The essentials: as §1
Sequence of Glycogen synthase kinase-3 beta (P49841 whole entry): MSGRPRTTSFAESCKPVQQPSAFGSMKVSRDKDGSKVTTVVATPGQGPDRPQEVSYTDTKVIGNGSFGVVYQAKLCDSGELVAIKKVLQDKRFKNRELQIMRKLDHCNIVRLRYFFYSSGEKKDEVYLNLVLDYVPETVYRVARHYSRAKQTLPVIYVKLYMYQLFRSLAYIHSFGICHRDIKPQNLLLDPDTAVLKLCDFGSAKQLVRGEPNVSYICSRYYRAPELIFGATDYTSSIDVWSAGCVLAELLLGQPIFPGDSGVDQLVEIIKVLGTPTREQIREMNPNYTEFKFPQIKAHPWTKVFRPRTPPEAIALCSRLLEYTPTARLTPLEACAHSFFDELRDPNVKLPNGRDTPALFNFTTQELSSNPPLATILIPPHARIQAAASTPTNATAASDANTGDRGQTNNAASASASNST
Data set [4] addresses Cyclin-dependent kinase 2/cyclin E (Homo sapiens, UniProt P24941). Kind of data set: Inhibition of CDK2/Cyclin E. Format: protein-complex assay. An outline of the steps: as §1
Data set [5] can be described thus: Inhibition of CDK4/Cyclin D. The essentials:
as §1

Data set [6] addresses Cdk5-Cdk5r1 complex (Mus musculus) (UniProt P49615+P61809). As to the kind of experiment: Inhibition of CDK5/p25-mediated Tau S202/T205 phosphorylation in mouse N2A cells at 2.6 to 24 uM after 16 hrs by immunoblot analysis. The class given is cell-based. An outline of the steps:
(§2)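 Mouse N2A cells stably transfected with a 3-repeat tau construct were grown 24 h in DMEM/HAMs F-12 (pH 7.4), 5% FBS, 2 mM L-glutamine and gentamicin (37 °C, 5% CO2). They were then exposed 16 h to inhibitor diluted from a 25 mM DMSO stock (final DMSO ≤0.4%, also in controls). Lysate proteins were run on 8% SDS–PAGE, blotted to PVDF, and probed for phospho-Ser202/Thr205 tau.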
Background: A western blot detects proteins with antibodies after separation by electrophoresis.

Data set [7] addresses Casein kinase I isoform alpha (Homo sapiens, UniProt P48729). Kind of data set: Inhibition of Ck1alpha1.
For data set [8], the target named is Protein kinase C alpha type (Homo sapiens, UniProt P17252). Kind of data set: Inhibition of PKCalpha.
In data set [9] the test system is N2a. Kind of data set: Cytotoxicity against mouse N2A cells up to 90 uM by LDH assay. The class given is cell-based. The essentials:
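Membrane integrity in N2A cells was read as extracellular lactate dehydrogenase activity, at compound concentrations up to 90 µM. Absorbance was read at 492 nm 20 min after adding the reagent mixture and compared with compound-free cells.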

The target in data set [10] is Glycogen synthase kinase-3 beta (Mus musculus) (UniProt Q9WV60). Kind of data set: Inhibition of GSK3beta-mediated Tau S202/T205 phosphorylation in mouse N2A cells at 2.6 to 24 uM after 16 hrs by immunoblot analysis. Format: cell-based. The essentials: as §2
Data set [11] addresses T1, Protein kinase C epsilon type (Homo sapiens, UniProt Q02156).
T1 sequence (Q02156 whole entry): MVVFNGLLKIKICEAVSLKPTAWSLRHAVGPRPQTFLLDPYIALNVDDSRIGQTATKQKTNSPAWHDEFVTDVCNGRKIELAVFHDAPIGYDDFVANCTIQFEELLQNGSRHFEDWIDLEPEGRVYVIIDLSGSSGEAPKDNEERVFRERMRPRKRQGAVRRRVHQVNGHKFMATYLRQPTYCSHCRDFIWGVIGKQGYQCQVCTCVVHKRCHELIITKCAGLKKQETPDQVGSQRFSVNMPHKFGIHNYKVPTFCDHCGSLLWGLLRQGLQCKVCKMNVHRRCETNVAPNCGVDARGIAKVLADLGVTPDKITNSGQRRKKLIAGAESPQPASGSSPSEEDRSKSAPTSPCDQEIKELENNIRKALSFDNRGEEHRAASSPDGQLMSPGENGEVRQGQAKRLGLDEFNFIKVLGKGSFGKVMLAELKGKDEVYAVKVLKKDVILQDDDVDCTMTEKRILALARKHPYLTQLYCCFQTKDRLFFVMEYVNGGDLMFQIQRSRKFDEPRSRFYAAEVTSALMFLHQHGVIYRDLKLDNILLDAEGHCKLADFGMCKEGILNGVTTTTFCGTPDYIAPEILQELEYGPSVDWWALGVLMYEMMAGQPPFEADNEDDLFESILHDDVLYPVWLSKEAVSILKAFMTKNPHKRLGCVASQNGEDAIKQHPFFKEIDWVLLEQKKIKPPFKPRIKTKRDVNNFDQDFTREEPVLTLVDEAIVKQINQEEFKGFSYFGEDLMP
As to the kind of experiment: Inhibition of PKCepsilon.

Data set [12] concerns the target Protein kinase C gamma type (Homo sapiens, UniProt P05129). Kind of data set: Inhibition of PKCgamma.
Data set [13] deals with Receptor tyrosine-protein kinase erbB-2 (Homo sapiens, UniProt P04626). As to the kind of experiment: Inhibition of ERBB2.
Sequence of Receptor tyrosine-protein kinase erbB-2 (P04626 whole entry): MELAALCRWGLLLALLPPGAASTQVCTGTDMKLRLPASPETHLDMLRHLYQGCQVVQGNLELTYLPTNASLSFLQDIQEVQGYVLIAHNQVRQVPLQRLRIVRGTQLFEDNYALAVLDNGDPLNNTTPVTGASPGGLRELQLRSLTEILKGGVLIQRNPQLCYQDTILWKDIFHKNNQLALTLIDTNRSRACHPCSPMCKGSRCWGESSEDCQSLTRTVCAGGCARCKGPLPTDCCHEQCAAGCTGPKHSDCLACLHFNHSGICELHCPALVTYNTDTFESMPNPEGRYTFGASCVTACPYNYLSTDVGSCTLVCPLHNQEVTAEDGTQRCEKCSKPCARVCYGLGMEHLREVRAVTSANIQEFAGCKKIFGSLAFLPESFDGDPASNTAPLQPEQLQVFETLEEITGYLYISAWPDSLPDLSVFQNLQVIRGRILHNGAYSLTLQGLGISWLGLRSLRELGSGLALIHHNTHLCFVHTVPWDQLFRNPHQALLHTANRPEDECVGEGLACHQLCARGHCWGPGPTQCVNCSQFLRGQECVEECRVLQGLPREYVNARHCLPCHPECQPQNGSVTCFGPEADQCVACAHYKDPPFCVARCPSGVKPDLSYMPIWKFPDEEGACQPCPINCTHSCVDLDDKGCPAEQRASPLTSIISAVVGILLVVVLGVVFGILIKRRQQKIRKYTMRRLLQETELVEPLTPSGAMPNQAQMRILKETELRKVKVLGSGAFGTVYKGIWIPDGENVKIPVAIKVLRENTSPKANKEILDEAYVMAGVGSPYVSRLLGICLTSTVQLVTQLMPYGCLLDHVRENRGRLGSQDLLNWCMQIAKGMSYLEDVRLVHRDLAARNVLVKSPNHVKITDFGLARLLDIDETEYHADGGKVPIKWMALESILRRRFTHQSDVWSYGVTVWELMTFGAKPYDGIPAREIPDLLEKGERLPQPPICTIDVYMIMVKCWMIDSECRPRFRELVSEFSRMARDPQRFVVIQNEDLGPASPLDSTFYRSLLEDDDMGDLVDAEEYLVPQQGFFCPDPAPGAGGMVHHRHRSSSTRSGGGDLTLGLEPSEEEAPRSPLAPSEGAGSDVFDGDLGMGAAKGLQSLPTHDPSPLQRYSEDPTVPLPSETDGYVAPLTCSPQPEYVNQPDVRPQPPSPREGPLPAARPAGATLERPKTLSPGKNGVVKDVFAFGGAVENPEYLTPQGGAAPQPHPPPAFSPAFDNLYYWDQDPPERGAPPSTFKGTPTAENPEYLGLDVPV
For data set [14], the target named is CDK6/cyclin D1 (Homo sapiens, UniProt Q00534). Kind of data set: Inhibition of CDK6/Cyclin D1. Format: protein-complex assay.
Sequence of CDK6/cyclin D1 (P24385 whole entry): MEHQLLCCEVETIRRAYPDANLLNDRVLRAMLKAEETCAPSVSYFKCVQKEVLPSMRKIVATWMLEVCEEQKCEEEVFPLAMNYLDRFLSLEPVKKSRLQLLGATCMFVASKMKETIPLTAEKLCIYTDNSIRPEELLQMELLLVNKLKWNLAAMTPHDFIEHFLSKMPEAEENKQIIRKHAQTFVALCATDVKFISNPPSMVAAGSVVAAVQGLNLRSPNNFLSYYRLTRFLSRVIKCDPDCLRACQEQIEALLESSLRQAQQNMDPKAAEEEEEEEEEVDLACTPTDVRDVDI
Sequence of CDK6/cyclin D1 (Q00534 whole entry): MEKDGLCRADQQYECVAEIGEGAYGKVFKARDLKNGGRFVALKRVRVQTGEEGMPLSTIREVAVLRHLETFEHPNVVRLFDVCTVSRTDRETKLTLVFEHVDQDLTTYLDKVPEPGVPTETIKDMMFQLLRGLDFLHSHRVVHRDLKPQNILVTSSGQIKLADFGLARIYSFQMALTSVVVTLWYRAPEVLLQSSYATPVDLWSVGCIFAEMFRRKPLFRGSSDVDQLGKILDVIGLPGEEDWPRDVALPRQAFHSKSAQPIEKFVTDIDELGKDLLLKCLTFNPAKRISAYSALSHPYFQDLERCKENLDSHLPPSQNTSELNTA
Data set [15] addresses Wee1-like protein kinase (Homo sapiens, UniProt P30291). Kind of data set: Inhibition of WEE1.
Data set [16] concerns the target T2, Protein kinase C iota type (Homo sapiens, UniProt P41743).
T2 sequence (P41743 whole entry): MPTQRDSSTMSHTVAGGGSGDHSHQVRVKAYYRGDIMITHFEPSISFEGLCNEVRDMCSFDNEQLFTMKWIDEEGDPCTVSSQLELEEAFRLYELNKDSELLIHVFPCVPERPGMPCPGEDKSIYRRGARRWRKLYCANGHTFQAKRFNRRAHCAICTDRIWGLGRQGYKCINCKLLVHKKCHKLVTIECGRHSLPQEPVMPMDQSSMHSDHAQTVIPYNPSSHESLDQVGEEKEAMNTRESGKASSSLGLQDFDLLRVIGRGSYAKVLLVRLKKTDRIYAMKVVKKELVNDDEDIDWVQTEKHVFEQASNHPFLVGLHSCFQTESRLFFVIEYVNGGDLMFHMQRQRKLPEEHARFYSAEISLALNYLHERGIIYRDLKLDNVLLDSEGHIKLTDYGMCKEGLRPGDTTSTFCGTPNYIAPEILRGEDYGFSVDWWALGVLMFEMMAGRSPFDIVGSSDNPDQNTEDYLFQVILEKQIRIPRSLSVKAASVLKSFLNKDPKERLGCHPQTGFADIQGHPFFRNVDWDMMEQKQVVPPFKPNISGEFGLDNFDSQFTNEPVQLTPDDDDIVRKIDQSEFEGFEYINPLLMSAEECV
As to the kind of experiment: Inhibition of PKCiota.

The target in data set [17] is Vascular endothelial growth factor receptor 2 (Homo sapiens, UniProt P35968). Kind of data set: Inhibition of VEGFR2.
Data set [18] deals with Angiopoietin-1 receptor (Homo sapiens, UniProt Q02763). Kind of data set: Inhibition of TIE2.
Data set [19] concerns N2a. Kind of data set: Cytotoxicity against mouse N2A cells up to 90 uM by MTT assay. The class given is cell-based. An outline of the steps:
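N2A cells were treated at up to 90 µM. MTT was added in triplicate to a final 1 mg/mL for 2 h. Medium was removed, formazan taken up in DMSO plus glycine buffer (0.1 M glycine, pH 10.5, 0.1 M NaCl), and absorbance read at 550 nm. Cells lysed with 1% Triton X-100 set 100% death; untreated cells served as reference.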
In general terms: Tetrazolium assays rely on reduction of a dye to a coloured formazan, in cell work by metabolically active cells.

Active and inactive are the calls of the source. The rule behind the calls is not given here.

Sequence of Cyclin-dependent kinase 5/CDK5 activator 1 (Q00535 whole entry): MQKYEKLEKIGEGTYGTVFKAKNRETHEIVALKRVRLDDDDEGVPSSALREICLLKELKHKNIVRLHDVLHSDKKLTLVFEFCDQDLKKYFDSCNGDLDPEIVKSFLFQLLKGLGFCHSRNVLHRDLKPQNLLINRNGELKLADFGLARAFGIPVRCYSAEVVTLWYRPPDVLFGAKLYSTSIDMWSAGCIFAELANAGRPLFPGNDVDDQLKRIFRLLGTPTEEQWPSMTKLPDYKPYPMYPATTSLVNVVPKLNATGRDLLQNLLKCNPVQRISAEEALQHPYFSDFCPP
Sequence of Cyclin-dependent kinase 5/CDK5 activator 1 (Q15078 whole entry, further chain): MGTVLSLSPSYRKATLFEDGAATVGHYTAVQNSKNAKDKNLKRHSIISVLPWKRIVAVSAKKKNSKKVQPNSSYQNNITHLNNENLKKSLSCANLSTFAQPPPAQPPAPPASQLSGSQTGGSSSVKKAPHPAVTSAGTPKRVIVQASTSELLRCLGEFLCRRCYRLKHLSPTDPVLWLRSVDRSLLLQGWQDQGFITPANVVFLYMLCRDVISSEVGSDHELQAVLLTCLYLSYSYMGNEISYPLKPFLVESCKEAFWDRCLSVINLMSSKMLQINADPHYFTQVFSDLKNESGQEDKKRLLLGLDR
Sequence of Cyclin-dependent kinase 1/cyclin B1 (P06493 whole entry): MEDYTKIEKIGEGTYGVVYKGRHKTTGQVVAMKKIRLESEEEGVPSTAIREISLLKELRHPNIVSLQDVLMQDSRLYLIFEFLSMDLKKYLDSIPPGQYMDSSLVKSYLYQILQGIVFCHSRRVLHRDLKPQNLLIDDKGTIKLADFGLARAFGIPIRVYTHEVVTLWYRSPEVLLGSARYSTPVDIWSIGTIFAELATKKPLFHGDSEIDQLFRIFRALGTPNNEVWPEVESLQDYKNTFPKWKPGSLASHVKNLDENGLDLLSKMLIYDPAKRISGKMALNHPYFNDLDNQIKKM
Sequence of Cyclin-dependent kinase 1/cyclin B1 (P14635 whole entry, further chain): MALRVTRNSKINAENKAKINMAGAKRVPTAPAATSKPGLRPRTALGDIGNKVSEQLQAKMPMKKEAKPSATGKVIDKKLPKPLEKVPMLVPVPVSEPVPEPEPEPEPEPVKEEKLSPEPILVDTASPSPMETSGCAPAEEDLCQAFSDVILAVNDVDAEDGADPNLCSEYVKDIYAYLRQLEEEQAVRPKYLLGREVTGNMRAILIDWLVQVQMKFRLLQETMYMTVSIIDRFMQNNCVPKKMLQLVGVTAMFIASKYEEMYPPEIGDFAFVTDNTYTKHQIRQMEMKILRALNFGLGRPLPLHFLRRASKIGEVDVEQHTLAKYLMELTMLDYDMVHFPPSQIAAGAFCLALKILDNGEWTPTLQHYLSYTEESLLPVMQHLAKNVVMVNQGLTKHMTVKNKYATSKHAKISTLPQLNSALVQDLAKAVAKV
Sequence of Cdk5-Cdk5r1 complex (Mus musculus) (P49615 whole entry, looked up): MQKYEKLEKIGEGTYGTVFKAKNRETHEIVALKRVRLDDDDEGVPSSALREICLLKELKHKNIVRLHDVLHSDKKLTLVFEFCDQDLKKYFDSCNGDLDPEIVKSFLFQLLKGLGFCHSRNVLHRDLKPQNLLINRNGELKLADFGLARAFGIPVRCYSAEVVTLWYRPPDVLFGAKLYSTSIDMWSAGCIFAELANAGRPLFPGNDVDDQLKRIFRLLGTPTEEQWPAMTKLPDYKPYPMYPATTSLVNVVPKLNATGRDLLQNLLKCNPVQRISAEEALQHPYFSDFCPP
Sequence of Cdk5-Cdk5r1 complex (Mus musculus) (P61809 whole entry, looked up): as the sequence (Q15078 whole entry, further chain) above, with V68A, N76S, T79A, G121V, V133I counted along it

Usually Ki stands for a dissociation constant, usually derived from enzyme kinetics or from competition with a known ligand. In the case of `COc1ccc2oc3ncc(OCc4ccccc4)c(-c4ccccc4)c3c2c1`, the inhibition constant Ki in [1] is over 1000 µM; in [2], 26.1 µM; in data set [3] it was 0.02 µM; in data set [4] it was over 1000 µM; in data set [5] it was over 1000 µM.
As for `COc1cnc2oc3ccc(O)cc3c2c1-c1ccccc1`, the Ki was 5.3 µM in data set [1]; over 1000 µM in [2]; 14.8 µM in data set [3]; 24 µM in data set [4]; 93.6 µM in data set [5].
On the same counts, the results for `Oc1ccc2oc3ncc(OCc4ccccc4)c(-c4ccccc4)c3c2c1` are 2.3 µM, over 1000 µM, 5.8 µM, 6.4 µM and 36.6 µM.
Consider `Oc1ccc2oc3ncc(O)c(-c4ccccc4)c3c2c1`, for which the inhibition constant (Ki) in data set [1] was 0.01 µM; in data set [7], over 1000 µM; in data set [8], over 1000 µM; in [11], over 1000 µM; in data set [12], over 1000 µM; in data set [13], over 1000 µM. The Ki was 773 µM in data set [14]; over 1000 µM in [15]; 0.11 µM in [2]; over 1000 µM in data set [16]; 0.02 µM in data set [3]; over 1000 µM in data set [17]. The Ki in data set [18] was over 1000 µM; in data set [4], 0.6 µM; in [5], 18.5 µM. The inhibition result in [6] and in [10] was “Active” in each case. Also, the Activity entry in [9] and in [19] was “Non-toxic” each time.
`Oc1cnc2oc3c4ccccc4c(O)cc3c2c1-c1ccccc1`: the Ki came to 0.7 µM in data set [1], 0.07 µM in [2] and 0.01 µM in [3].
Turning to `COc1ccc2oc3ncc(OC)c(-c4ccccc4)c3c2c1`, the inhibitory constant (Ki) in data set [1], in data set [2], in data set [3], in [4] and in data set [5] was over 1000 µM throughout.
Turning to `Oc1cc2c(oc3ncc(OCc4ccccc4)c(-c4ccccc4)c32)c2ccccc12`, the Ki in [1] was found to be 0.09 µM; in data set [2] it was 2.1 µM; in data set [3] it was 1.6 µM.
On to `Cc1cc2oc3ncc(OCc4ccccc4)c(-c4ccccc4)c3c2cc1O`, for which the Ki in data set [1] came to 1.3 µM; in [2] it was 25.3 µM; in [3], 5.8 µM.
Consider `COc1ccc2oc3ncc(O)c(-c4ccccc4)c3c2c1`, for which the Ki in data set [1] was over 1000 µM; in [2] it was over 1000 µM; in [3] it was over 1000 µM; in data set [4], over 1000 µM; in [5] it was 144 µM.
